Data on ten compounds can be found in ChEMBL document CHEMBL2311478, “Macrolactonolides: a novel class of anti-inflammatory compounds” (Bioorg Med Chem, 2013).

In one data set the test system is Escherichia coli. Nature of the data set: Antibacterial activity against Escherichia coli ATCC 25922 by broth microdilution method. The data set is classed as functional. The essentials:
(§1)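 CLSI broth microdilution with double dilutions in 96-well plates. For streptococci, 5% horse serum replaced lysed blood in the medium. Inocula were grown on Columbia agar with 5% sheep blood for streptococci, Mueller–Hinton chocolate agar for H. influenzae, and Mueller–Hinton agar for staphylococci. Read-out is MIC in mg/L.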

The subject of data set [1] is Streptococcus pneumoniae. In words: Antibacterial activity against constitutive-resistant to macrolide, licosamide and streptogramin Streptococcus pneumoniae 58 Spain by broth microdilution method. Type of data set: functional. In outline: (§2)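 MICs by CLSI broth microdilution with double dilutions, except that Streptococcus medium used 5% horse serum in place of lysed blood. Bacteria were pre-grown on Columbia agar with 5% sheep blood (streptococci) or Mueller–Hinton agar (staphylococci).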

The subject of data set [2] is Streptococcus pyogenes. In words: Antibacterial activity against inducible-resistant to macrolide, licosamide and streptogramin Streptococcus pyogenes Finland 11 by broth microdilution method. The data set is classed as functional. The essentials: as §2
In data set [3] the test system is Streptococcus pyogenes. Nature of the data set: Antibacterial activity against constitutive-resistant to macrolide, licosamide and streptogramin Streptococcus pyogenes 166 GR-Micro by broth microdilution method. Type of data set: functional. The essentials: as §2
The test system of data set [4] is Staphylococcus aureus. In words: Antibacterial activity against Staphylococcus aureus ATCC 13709 by broth microdilution method. The data set is classed as functional. The essentials: as §1
A further data set relates to Enterococcus faecalis. Nature of the data set: Antibacterial activity against Enterococcus faecalis ATCC 29213 by broth microdilution method. Type of data set: functional. In outline:
as §1

Data set [5] concerns Streptococcus pneumoniae. In words: Antibacterial activity against efflux mediated macrolide-resistant Streptococcus pneumoniae Ci137 by broth microdilution method. The data set is classed as functional. The essentials:
as §2

Data set [6] has as its system Streptococcus pyogenes. Nature of the data set: Antibacterial activity against erythromycin susceptible Streptococcus pyogenes 3565 by broth microdilution method. Type of data set: functional. In outline: as §1
For another data set, the system named is Moraxella catarrhalis. Nature of the data set: Antibacterial activity against Moraxella catarrhalis ATCC 23246 by broth microdilution method. The data set is classed as functional. In outline: as §1
Data set [7] concerns Streptococcus pneumoniae. In words: Antibacterial activity against erythromycin susceptible Streptococcus pneumoniae SP 030 by broth microdilution method. The data set is classed as functional. The essentials:
as §1

Data set [8] deals with Staphylococcus aureus. In words: Antibacterial activity against efflux mediated macrolide-resistant Staphylococcus aureus PK1 by broth microdilution method. Type of data set: functional. In outline:
as §2

Data set [9] has as its system Staphylococcus aureus. Nature of the data set: Antibacterial activity against constitutive-resistant to macrolide, licosamide and streptogramin Staphylococcus aureus PK2 by broth microdilution method. The data set is classed as functional. The essentials:
as §2

Data set [10] concerns Streptococcus pyogenes. Nature of the data set: Antibacterial activity against efflux mediated macrolide-resistant Streptococcus pyogenes Finland 2 by broth microdilution method. The data set is classed as functional. The essentials:
as §2

For the next data set, the system named is Haemophilus influenzae. Nature of the data set: Antibacterial activity against Haemophilus influenzae ATTC 49247 by broth microdilution method. The data set is classed as functional. The essentials:
as §1

For data set [11], the system named is Staphylococcus aureus. In words: Antibacterial activity against inducible-resistant to macrolide, licosamide and streptogramin Staphylococcus aureus 90265/97 by broth microdilution method. The data set is classed as functional. In outline:
as §2

Data set [12] concerns Streptococcus pneumoniae. Nature of the data set: Antibacterial activity against inducible-resistant to macrolide, licosamide and streptogramin Streptococcus pneumoniae 134 GR-M by broth microdilution method. Type of data set: functional. In outline: as §2
Data set [13] can be described thus: Drug uptake in mouse J774A1 cells assessed as compound retention at 10 uM after 3 hrs by LC-MS/MS method. The data set is classed as ADME, cell-based. The settings on record: j774.a1, 3 h. In outline: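 J774A.1 cells were loaded with 10 µM compound for 3 h in DMEM/25 mM Hepes, then incubated 3 h in fresh medium. Cells were washed, lysed in 0.5% Triton X-100 and analysed by LC–MS/MS. Retention is the percentage of the initially accumulated amount remaining. Triplicates, mean ± SD from one representative experiment.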

The nature of data set [14]: Drug uptake in mouse J774A1 cells at 10 uM after 3 hrs by LC-MS/MS method. The settings on record: j774.a1, 3 h. Type of data set: ADME, cell-based. In outline: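 Uptake in J774A.1 macrophages seeded two days before at 2 × 10^5 cells/well. Cells were exposed to 10 µM compound for 3 h in DMEM/25 mM Hepes without supplements, washed with ice-cold PBS and lysed in 0.5% Triton X-100. Lysate was measured by LC–MS/MS, using a cell volume of 1.68 µL per 10^6 cells. Result is the I/E ratio, with E taken as 10 µM.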

In data set [15] the target is T1, Glucocorticoid receptor (Homo sapiens, UniProt P04150).
T1 sequence (P04150 whole entry): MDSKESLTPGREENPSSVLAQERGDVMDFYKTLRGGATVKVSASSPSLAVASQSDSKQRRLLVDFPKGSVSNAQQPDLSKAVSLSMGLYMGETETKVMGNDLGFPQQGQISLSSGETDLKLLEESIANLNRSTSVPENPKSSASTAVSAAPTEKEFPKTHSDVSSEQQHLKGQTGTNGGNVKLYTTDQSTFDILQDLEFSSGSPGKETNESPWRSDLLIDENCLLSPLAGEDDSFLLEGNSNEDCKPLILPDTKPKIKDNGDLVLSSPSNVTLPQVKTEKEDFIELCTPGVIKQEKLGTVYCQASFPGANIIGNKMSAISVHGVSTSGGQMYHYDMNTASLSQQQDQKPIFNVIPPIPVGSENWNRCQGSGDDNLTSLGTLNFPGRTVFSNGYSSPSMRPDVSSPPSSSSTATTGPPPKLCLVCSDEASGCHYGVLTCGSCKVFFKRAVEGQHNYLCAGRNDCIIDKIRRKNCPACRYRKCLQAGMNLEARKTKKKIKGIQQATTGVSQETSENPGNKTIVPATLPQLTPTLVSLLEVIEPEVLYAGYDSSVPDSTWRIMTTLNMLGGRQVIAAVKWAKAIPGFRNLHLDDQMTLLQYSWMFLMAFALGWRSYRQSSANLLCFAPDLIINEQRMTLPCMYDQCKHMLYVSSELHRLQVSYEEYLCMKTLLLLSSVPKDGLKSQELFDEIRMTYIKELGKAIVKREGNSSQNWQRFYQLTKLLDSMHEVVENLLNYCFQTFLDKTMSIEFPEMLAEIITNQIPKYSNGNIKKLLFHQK
In words: Displacement of [3H]-dexamethasone human glucocorticoid receptor alpha expressed in 293 MSR cells after 60 mins by scintillation counting. Type of data set: cell-based.

Data set [16] concerns the target T1, Glucocorticoid receptor. Nature of the data set: Binding affinity to glucocorticoid receptor (unknown origin) by fluorescence polarization competitive binding assay.
Data set [17] deals with Rattus norvegicus. Nature of the data set: Antiinflammatory activity against ovalbumin-induced airway allergic Brown-Norway rat model assessed as decrease of macrophages in bronchoalveolar lavage fluid at 11 mg/kg administered intranasally as dry powder measured on day 29 after ovalbumin challenge. The data set is classed as functional, organism-based. The arrangement: dose 11 mg/kg. As to conditions: Lung.

For data set [18], the system named is Rattus norvegicus. In words: Antiinflammatory activity against ovalbumin-induced airway allergic Brown-Norway rat model assessed as decrease of eosinophils in bronchoalveolar lavage fluid at 11 mg/kg administered intranasally as dry powder measured on day 29 after ovalbumin challenge (reference value: 53.1%). The data set is classed as functional, Lung. Details: scale not given: the % may be the effect or the level left.

The subject of data set [19] is Rattus norvegicus. In words: Antiinflammatory activity against ovalbumin-induced airway allergic Brown-Norway rat model assessed as decrease of neutrophils in bronchoalveolar lavage fluid at 11 mg/kg administered intranasally as dry powder measured on day 29 after ovalbumin challenge. Details: dose 11 mg/kg. Type of data set: functional, organism-based.

Molecules are shown by their SMILES. Converted amounts (≈) assume the structure as drawn. The source made the active and inactive calls. The rule behind the calls is not given here.

On to `CC[C@H]1OC(=O)[C@H](C)[C@@H](O[C@H]2C[C@@](C)(OC)[C@@H](O)[C@H](C)O2)[C@H](C)[C@@H](O[C@@H]2O[C@H](C)C[C@H](N(C)C)[C@H]2O)[C@](C)(O)C[C@@H](C)CN(C)[C@H](C)[C@@H](O)[C@]1(C)O` [AZITHROMYCIN], for which the MIC in the data set on Escherichia coli is 2 µg/mL (≈ 2.67 µM); in the data set on Streptococcus pneumoniae [1], over 64 µg/mL; against Streptococcus pyogenes [2] it was 16 µg/mL (≈ 21.4 µM); in the data set on Streptococcus pyogenes [3], over 64 µg/mL; with Staphylococcus aureus [4], 0.5 µg/mL (≈ 0.668 µM); against Enterococcus faecalis it was 4 µg/mL (≈ 5.34 µM). Further, the MIC is 8 µg/mL (≈ 10.7 µM) against Streptococcus pneumoniae [5]; at most 0.125 µg/mL with Streptococcus pyogenes [6]; at most 0.125 µg/mL in the data set on Moraxella catarrhalis; at most 0.125 µg/mL with Streptococcus pneumoniae [7]; over 64 µg/mL in the data set on Staphylococcus aureus [8]; over 64 µg/mL in the data set on Staphylococcus aureus [9]. The MIC against Streptococcus pyogenes [10] is 8 µg/mL (≈ 10.7 µM); against Haemophilus influenzae, 1 µg/mL (≈ 1.34 µM); in the data set with Staphylococcus aureus [11] it was over 64 µg/mL; in the data set with Streptococcus pneumoniae [12], over 64 µg/mL.
For the compound `C[C@@H]1C[C@H]2[C@@H]3CCC4=CC(=O)C=C[C@]4(C)[C@@]3(F)[C@@H](O)C[C@]2(C)[C@@]1(O)C(=O)CO` [DEXAMETHASONE], the Drug uptake result in data set [13] and in data set [14] was “Not Active” each time.
Take `CC[C@H]1OC(=O)[C@H](C)[C@@H](O)[C@H](C)[C@@H](O[C@@H]2O[C@H](C)C[C@H](N(C)C)[C@H]2O)[C@](C)(O)C[C@@H](C)CN(CCCNC(=O)[C@@]2(O)[C@H](C)C[C@H]3[C@@H]4C[C@H](F)C5=CC(=O)C=C[C@]5(C)[C@@]4(Cl)[C@@H](O)C[C@@]32C)[C@H](C)[C@@H](O)[C@]1(C)O`: the EC50 at Glucocorticoid receptor [15] is 1680 nM; at Glucocorticoid receptor [16] it was 350 nM.
On the same counts, the results for `CC[C@H]1OC(=O)[C@H](C)[C@@H](O[C@H]2C[C@@](C)(OC)[C@@H](O)[C@H](C)O2)[C@H](C)[C@@H](O[C@@H]2O[C@H](C)C[C@H](N(C)C)[C@H]2O)[C@](C)(O)C[C@@H](C)CN(CCCNC(=O)[C@@]2(O)CC[C@H]3[C@@H]4CCC5=CC(=O)CC[C@]5(C)[C@H]4[C@@H](O)C[C@@]32C)[C@H](C)[C@@H](O)[C@]1(C)O` are over 25000 nM and over 10000 nM.
For `CC[C@H]1OC(=O)[C@H](C)[C@@H](O)[C@H](C)[C@@H](O[C@@H]2O[C@H](C)C[C@H](N(C)C)[C@H]2O)[C@](C)(O)C[C@@H](C)CN(CCCNC(=O)[C@H]2[C@H](C)C[C@H]3[C@@H]4CCC5=CC(=O)C=C[C@]5(C)[C@@]4(F)[C@@H](O)C[C@@]32C)[C@H](C)[C@@H](O)[C@]1(C)O`, the values for the EC50 on Glucocorticoid receptor [15] and on Glucocorticoid receptor [16] were over 25000 nM and 2810 nM, respectively.
In the same order, the values of `CC[C@H]1OC(=O)[C@H](C)[C@@H](O[C@H]2C[C@@](C)(OC)[C@@H](O)[C@H](C)O2)[C@H](C)[C@@H](O[C@@H]2O[C@H](C)C[C@H](N(C)C)[C@H]2O)[C@](C)(O)C[C@@H](C)CN(CCCNC(=O)[C@@]2(O)[C@H](C)C[C@H]3[C@@H]4C[C@H](F)C5=CC(=O)C=C[C@]5(C)[C@H]4[C@@H](O)C[C@@]32C)[C@H](C)[C@@H](O)[C@]1(C)O` are over 25000 nM and 1440 nM.
`CCC(=O)OCC(=O)[C@@]1(OC(=O)CC)[C@@H](C)C[C@H]2[C@@H]3CCC4=CC(=O)C=C[C@]4(C)[C@@]3(Cl)[C@@H](O)C[C@@]21C` [BECLOMETHASONE DIPROPIONATE]: the result in the data set on Rattus norvegicus [17] and in the data set with Rattus norvegicus [19] was inactive. For the same compound, the Activity in the data set on Rattus norvegicus [18] is listed as 43%.
Consider `CC[C@H]1OC(=O)[C@H](C)[C@@H](O[C@H]2C[C@@](C)(OC)[C@@H](O)[C@H](C)O2)[C@H](C)[C@@H](O[C@@H]2O[C@H](C)C[C@H](N(C)C)[C@H]2O)[C@](C)(O)C[C@@H](C)CN(CCCNC(=O)[C@@]2(O)[C@H](C)C[C@H]3[C@@H]4C[C@H](F)C5=CC(=O)C=C[C@]5(C)[C@@]4(Cl)[C@@H](O)C[C@@]32C)[C@H](C)[C@@H](O)[C@]1(C)O`, for which the EC50 was 3810 nM at Glucocorticoid receptor [15] and 1500 nM on Glucocorticoid receptor [16].
`C[C@@H]1C[C@H]2[C@@H]3CCC4=CC(=O)C=C[C@]4(C)[C@@]3(F)[C@@H](O)C[C@]2(C)[C@H]1C(=O)CO` [DESOXIMETASONE]: the Drug uptake entry in data set [13] and in [14] was “Not Active” throughout.
As for `CC[C@H]1OC(=O)[C@H](C)[C@@H](O)[C@H](C)[C@@H](O[C@@H]2O[C@H](C)C[C@H](N(C)C)[C@H]2O)[C@](C)(O)C[C@@H](C)CN(CCCNC(=O)[C@@]2(O)[C@H](C)C[C@H]3[C@@H]4C[C@H](F)C5=CC(=O)C=C[C@]5(C)[C@H]4[C@@H](O)C[C@@]32C)[C@H](C)[C@@H](O)[C@]1(C)O`, the EC50 at Glucocorticoid receptor [15] came to 5910 nM; at Glucocorticoid receptor [16] it was 550 nM.
